# Source: PubChem (several laboratories)
# Compounds with a hit are over-represented: about 4% of the library has one in this group of screens.
# SENP1 FRET inh = blocks the human SENP1 SUMO protease catalytic domain. 360,000 tested, 0.21% active. inhibition, % at 10 µM. recombinant SENP1 catalytic domain, CyPet-SUMO1-YPet FRET cleavage. Q9P0U3;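 active means inhibition at least 30% at 10 µM, raw YFP signal under a set limit, fluorescence ratio 0.5 to 1.5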
#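 Material – human SENP1 catalytic domain · Input – SENP1 enzyme, 20 pM final · Compound dosing – single concentration of 10 µM compound, 0.5% DMSO final · Timing – enzyme reaction for 50 min at room temperature, dark · Measured by – FRET fluorescence in CFP and YFP emission channels · Control set – no-enzyme wells low, DMSO-plus-enzyme wells high control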
# FAS TE block = blocks the thioesterase domain of human fatty acid synthase | P49327 | recombinant FAS-TE, OMFH fluorogenic substrate, fluorescence endpoint | inhibition, % at 15 µM | 360,000 tested, 0.67% active;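 active means compounds whose normalised, plate-corrected inhibition of enzyme fluorescence in the single-dose primary screen is 50% or more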
# Cardio protect = protects H9c2 cardiomyocytes from peroxide injury | AID 588492 | 360,000 tested, 0.63% active | protection from H2O2 cell death, % at 20 µM | H2O2 injury protection, ATPLite, 2 h;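 active means compounds giving at least 50% protection of heart cells from peroxide-induced death in the single-dose screen, raw or plate-pattern-corrected value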
# GRIN3A LBD mod = modulates the human NR3A ligand-binding domain; NR3A LBD differential scanning fluorimetry, Tm shift; 0% = protein alone, 100% = glycine-bound protein; Tm shift relative to glycine control, % at 25 µM; 340,000 tested, 2.5% active;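 active means melting temperature shift of at least 10% of the positive control shift, at one fixed dose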
# Arrestin-AP2 inh = human beta-arrestin and AP2 interaction inhibition. FITC-arrestin peptide / GST-AP2 beads, flow cytometry; AP2 beta2 appendage carries R879A mutation. 340,000 tested, 0.31% active. AID 504490. inhibition, % at 10 µM;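 active means inhibition above a set limit, near 3 SD of compounds lacking own fluorescence, cut at about 54% in these data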
#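 System: GST-tagged AP2 beta2-adaptin appendage (R879A) on 4 µm glutathione beads / Reagent: FITC-arrestin peptide, 50 nM / Detection: HyperCyt-sampled flow cytometry, FL1 channel, ex 488/em 535 nm / Timing: 12 min plus 1 h, RT / Buffer or medium: PBS plus Tween 20 (0.05%) and BSA (0.1%)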
# iPSC survival up = increases survival of single human iPS cells | hiPSC single-cell survival, ATPlite luminescence; 100% = ROCK inhibitor wells, 0% = DMSO | survival enhancement, % at 20 µM | 360,000 tested, 0.044% active | AID 602274; in the data active means survival enhancement above about 18%;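 further: cells exposed to compounds for 16 hours before the ATP read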
# FAS-TE conf = FAS thioesterase (human) inhibition, confirmation | shares compounds with FAS TE block | recombinant FAS-TE, OMFH fluorogenic substrate, fluorescence | inhibition, % at 15 µM | 2,300 tested, 45% active;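 active means compounds inhibiting the enzyme by at least 50% at 15 µM in any one of the replicates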
# Numbers stand for hits; . = inactive; / = no result shown.
SMILES,SENP1 FRET inh,FAS TE block,Cardio protect,GRIN3A LBD mod,Arrestin-AP2 inh,iPSC survival up,FAS-TE conf
COc1ccc([C@@H]2C[C@H]3[C@@H](CN2S(=O)(=O)c2ccccc2)C(=O)C[C@@H](c2ccc(OC)cc2)N3S(=O)(=O)c2ccccc2)cc1,.,76,.,/,/,.,.
O=C(COC(=O)c1cc([N+](=O)[O-])ccc1N1CCOCC1)Nc1ncc(Cl)cc1Cl,.,54,.,.,.,.,71
Cc1ccc(NC(=O)/C(=C/C=C/c2ccccc2)NC(=O)c2ccccc2)cc1,.,63,.,.,.,.,.
CCOC(=O)C1=C(COC(=O)/C=C/c2ccc(Cl)cc2)NC(=O)NC1C (centres undefined),.,.,.,.,.,.,/
Cc1ccc(-c2cc(C(F)F)n3ncc(C(=O)N4CCc5ccccc54)c3n2)cc1,.,52,.,.,.,.,.
C=C(C)COc1ccc(-c2[nH]ncc2Oc2ccc(OC)cc2)c(O)c1,.,.,.,.,.,.,/
CC(C)CC1C(=O)N(Cc2cn(CC3CCCCC3)nn2)CCS(=O)(=O)N1Cc1ccc(-c2ccncc2)cc1 (centres undefined),.,.,.,/,/,.,/
COc1ccc(/C=N/NC(=O)CCn2nc(C)cc2C)cc1O,.,.,.,.,.,.,/
Cc1cccc(/C=N/NC(=O)Cc2ccc(Cl)cc2)c1O,.,.,.,.,.,.,/
CC1(C)CC2CC(C)(CN2S(=O)(=O)c2ccc(C(=O)Nc3cc(S(=O)(=O)N4CCOCC4)ccc3Cl)cc2)C1 (centres undefined),.,76,.,.,.,.,.
CCCCOCCCNC(=O)C[C@@H]1C[C@@]2(C(=O)OCC)CCCC=C2N(Cc2ccc(Cl)cc2Cl)C1=O,.,.,/,/,/,.,/
C[C@@H]1CCCCO[C@@H](CN(C)Cc2ccccc2)[C@@H](C)CN([C@H](C)CO)C(=O)c2cc(NC(=O)Nc3cccc4ccccc34)ccc2O1,.,52,.,/,/,.,.
Cc1ccc(S(=O)(=O)N(C)C[C@H]2OCCCC[C@@H](C)Oc3ccc(NC(=O)Cc4ccccc4)cc3C(=O)N([C@H](C)CO)C[C@@H]2C)cc1,.,.,.,/,/,.,/
CC(C)NC(=O)C1(C)CSCC(=O)N1Cc1cccc(F)c1 (centres undefined),.,/,/,/,/,/,/
CC(C)(C)c1ccc(C(=O)CSc2nc3ccccc3c(=O)[nH]2)cc1,.,.,.,.,.,.,/
Cc1ccc([N+](=O)[O-])cc1S(=O)(=O)N(C(=O)c1ccncc1)c1ccc2oc3c(c2c1)CCCC3,.,72,.,.,.,.,.
CC(NC(N)=O)C(=O)Nc1ccc(Cl)c(S(=O)(=O)Nc2ccc(Cl)cc2)c1 (centres undefined),.,.,.,.,.,.,/
O=C(Nn1c(-c2ccc(Br)cc2)nc2ccccc2c1=O)c1ccc([N+](=O)[O-])cc1,.,65,.,.,.,.,45
Cc1ccc(SCc2cc(=O)[nH]c(/N=C(\N)Nc3cccc4ccccc34)n2)cc1,.,58,.,.,.,.,.
O=[N+]([O-])c1ccc(CSc2ccc(S(=O)(=O)N3CCCC3)cn2)cc1,.,58,.,.,.,.,54
O=C1NC(Cc2ccccc2)c2nc3ccccc3c(=O)n2-c2cc3ccccc3cc21 (centres undefined),.,70,.,/,/,.,.
COc1ccc(NC(=O)c2cc(C3CCCCN3S(=O)(=O)Cc3ccccc3)on2)c(C)c1 (centres undefined),.,.,.,/,/,.,/
O=C(NCc1cccnc1)c1cc(C2CCCCN2S(=O)(=O)c2cccc3cccnc23)on1 (centres undefined),.,.,.,/,/,.,/
Cc1cccc([C@@H]2[C@@H]3C(=O)N(Cc4ccccc4)C(=O)[C@@H]3[C@]3(Cc4ccccc4)C(=O)N(c4cccc(F)c4)C(=O)N23)c1,.,92,.,.,.,.,.
CCOC(=O)[C@]12CCCC=C1N(Cc1ccc3c(c1)OCO3)C(=O)[C@H](CC(=O)NCC13CC4CC(CC(C4)C1)C3)C2,.,.,/,/,/,.,/
Cc1csc(SCC(=O)Nc2nc(-c3ccccc3)cs2)n1,.,.,.,.,.,.,/
O=C(CNc1cccc(S(=O)(=O)N2CCCC2)c1)Nc1cccc(F)c1,.,.,.,.,.,.,/
